ChEMBL document CHEMBL4715736, “Identification of anticancer agents based on the thieno[2,3-b]pyridine and 1H-pyrazole molecular scaffolds” (2016)

Tests used:
Assay type in all cases: functional
OVCAR-3 [1] = assay: Growth inhibition of human OVCAR-3 cells assessed as cell growth at 100 uM incubated for 48 hrs by sulforhodamine B assay relative to control; details: read-out: Activity
NCI-H226 [2] = assay: Growth inhibition of human NCI-H226 cells assessed as cell growth at 0.1 uM incubated for 48 hrs by sulforhodamine B assay relative to control; details: read-out: Activity
K562 = assay: Growth inhibition of human K562 cells assessed as cell growth at 0.01 uM incubated for 48 hrs by sulforhodamine B assay relative to control; details: read-out: Activity
NCI-H522 = assay: Growth inhibition of human NCI-H522 cells assessed as cell growth at 100 uM incubated for 48 hrs by sulforhodamine B assay relative to control; details: read-out: Activity
COLO 205 = assay: Growth inhibition of human COLO 205 cells incubated for 48 hrs by sulforhodamine B assay
Outline: (§1)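 NCI Developmental Therapeutics Program NCI60 panel. Compounds that were active in the 10 µM one-dose screen went on to dose–response testing. Growth at each concentration is expressed relative to untreated control (100%). GI50 (concentration giving 50% of maximal inhibition of proliferation) and TGI (concentration giving total growth inhibition) were derived from the curves.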

SF-268 = assay: Growth inhibition of human SF-268 cells assessed as cell growth at 100 uM incubated for 48 hrs by sulforhodamine B assay relative to control; details: read-out: Activity
RXF 393 [3] = assay: Growth inhibition of human RXF 393 cells assessed as cell growth at 1 uM incubated for 48 hrs by sulforhodamine B assay relative to control; details: read-out: Activity
MDA-MB-468 = assay: Growth inhibition of human MDA-MB-468 cells assessed as cell growth at 100 uM incubated for 48 hrs by sulforhodamine B assay relative to control; details: read-out: Activity
M14 = assay: Growth inhibition of human M14 cells assessed as cell growth at 100 uM incubated for 48 hrs by sulforhodamine B assay relative to control; details: read-out: Activity
DU-145 = assay: Growth inhibition of human DU-145 cells incubated for 48 hrs by sulforhodamine B assay; outline: as §1
T47D = assay: Growth inhibition of human T47D cells assessed as cell growth at 100 uM incubated for 48 hrs by sulforhodamine B assay relative to control; details: read-out: Activity
UACC-62 = assay: Growth inhibition of human UACC-62 cells incubated for 48 hrs by sulforhodamine B assay
Outline: (§2)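 NCI DTP 60-line human tumour panel. Dose-response curves were run only for ligands active in the initial 10 µM screen. GI50 (concentration giving 50% of maximal inhibition of proliferation) and TGI (concentration giving total growth inhibition) were derived from these curves.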

MOLT-4 = assay: Growth inhibition of human MOLT-4 cells assessed as cell growth at 100 uM incubated for 48 hrs by sulforhodamine B assay relative to control; details: read-out: Activity
UO-31 [4] = assay: Growth inhibition of human UO-31 cells assessed as cell growth at 100 uM incubated for 48 hrs by sulforhodamine B assay relative to control; details: read-out: Activity
Hs-578T [5] = assay: Growth inhibition of human Hs-578T cells assessed as cell growth at 1 uM incubated for 48 hrs by sulforhodamine B assay relative to control; details: read-out: Activity
Hs-578T [6] = assay: Growth inhibition of human Hs-578T cells assessed as cell growth at 0.1 uM incubated for 48 hrs by sulforhodamine B assay relative to control; details: read-out: Activity
ACHN = assay: Growth inhibition of human ACHN cells assessed as cell growth at 0.01 uM incubated for 48 hrs by sulforhodamine B assay relative to control; details: read-out: Activity
UO-31 [7] = assay: Growth inhibition of human UO-31 cells incubated for 48 hrs by sulforhodamine B assay; outline: as §2
PC-3 = assay: Growth inhibition of human PC-3 cells incubated for 48 hrs by sulforhodamine B assay; outline: as §2
SK-MEL-2 = assay: Growth inhibition of human SK-MEL-2 cells assessed as cell growth at 1 uM incubated for 48 hrs by sulforhodamine B assay relative to control; details: read-out: Activity
OVCAR-5 [8] = assay: Growth inhibition of human OVCAR-5 cells incubated for 48 hrs by sulforhodamine B assay; outline: as §2
OVCAR-8 [9] = assay: Growth inhibition of human OVCAR-8 cells assessed as cell growth at 0.1 uM incubated for 48 hrs by sulforhodamine B assay relative to control; details: read-out: Activity
BT-549 = assay: Growth inhibition of human BT-549 cells incubated for 48 hrs by sulforhodamine B assay; outline: as §1
LOX IMVI = assay: Growth inhibition of human LOX IMVI cells assessed as cell growth at 1 uM incubated for 48 hrs by sulforhodamine B assay relative to control; details: read-out: Activity
OVCAR-5 [10] = assay: Growth inhibition of human OVCAR-5 cells assessed as cell growth at 1 uM incubated for 48 hrs by sulforhodamine B assay relative to control; details: read-out: Activity
TK-10 = assay: Growth inhibition of human TK-10 cells incubated for 48 hrs by sulforhodamine B assay; outline: as §2
A549 = assay: Growth inhibition of human A549/ATCC cells assessed as cell growth at 1 uM incubated for 48 hrs by sulforhodamine B assay relative to control; details: read-out: Activity; outline: as §1
Malme-3M = assay: Growth inhibition of human Malme-3M cells assessed as cell growth at 0.1 uM incubated for 48 hrs by sulforhodamine B assay relative to control; details: read-out: Activity
OVCAR-8 [11] = assay: Growth inhibition of human OVCAR-8 cells assessed as cell growth at 1 uM incubated for 48 hrs by sulforhodamine B assay relative to control; details: read-out: Activity
NCI-H226 [12] = assay: Growth inhibition of human NCI-H226 cells assessed as cell growth at 100 uM incubated for 48 hrs by sulforhodamine B assay relative to control; details: read-out: Activity
NCI-H460 = assay: Growth inhibition of human NCI-H460 cells assessed as cell growth at 0.01 uM incubated for 48 hrs by sulforhodamine B assay relative to control; details: read-out: Activity
OVCAR-3 [13] = assay: Growth inhibition of human OVCAR-3 cells assessed as cell growth at 0.1 uM incubated for 48 hrs by sulforhodamine B assay relative to control; details: read-out: Activity
NCI-H23 = assay: Growth inhibition of human NCI-H23 cells incubated for 48 hrs by sulforhodamine B assay
Outline: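 NCI60 panel at the NCI Developmental Therapeutics Program. Only compounds active in the 10 µM screen went to dose-response testing. GI50, the concentration giving 50% of maximal inhibition of proliferation, and TGI, the concentration giving total growth inhibition, were derived from the dose-response curves.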

RXF 393 [14] = assay: Growth inhibition of human RXF 393 cells assessed as cell growth at 0.1 uM incubated for 48 hrs by sulforhodamine B assay relative to control; details: read-out: Activity
UO-31 [15] = assay: Growth inhibition of human UO-31 cells assessed as cell growth at 0.1 uM incubated for 48 hrs by sulforhodamine B assay relative to control; details: read-out: Activity
[16] = read-out: LC50 (the source's name)

Nc1c(C(=O)Nc2ccccc2)sc2nc3c(cc12)CN(Cc1ccccc1)CC3 gave a growth at 100 µM (OVCAR-3 [1]) of 20%, a growth at 0.1 µM (NCI-H226 [2]) of 96% and a growth at 0.01 µM (K562) of 98%. For the same compound, the growth at 100 µM (NCI-H522) was 31%, the GI50 (COLO 205) was 24 µM and the LC50 (concentration killing 50% of cells) (COLO 205) was greater than 100 µM. For the same compound, the TGI (COLO 205) was greater than 100 µM, the growth at 100 µM (SF-268) was 9% and the growth at 1 µM (RXF 393 [3]) was 87%. For the same compound, the growth at 100 µM (MDA-MB-468) was 22%, the growth at 100 µM (M14) was 35% and the GI50 (DU-145) was 14.8 µM. The TGI (DU-145) was greater than 100 µM, the CC50 (DU-145; [16]) was greater than 100 µM and the growth at 100 µM (T47D) was 19%. The GI50 (UACC-62) was 13.9 µM, the LC50 (UACC-62) was greater than 100 µM and the TGI (UACC-62) was greater than 100 µM. For the same compound, the growth at 100 µM (MOLT-4) was 18%, the growth at 100 µM (UO-31 [4]) was 32% and the growth at 1 µM (Hs-578T [5]) was 78%. It also gave a growth at 0.1 µM (Hs-578T [6]) of 92%, a growth at 0.01 µM (ACHN) of 101% and a GI50 (UO-31 [7]) of 6.14 µM. For the same compound, the TGI (UO-31 [7]) was greater than 100 µM, the CC50 (UO-31 [7]; [16]) was greater than 100 µM and the GI50 (PC-3) was 27.1 µM. It also gave a TGI (PC-3) greater than 100 µM, a CC50 (PC-3; [16]) greater than 100 µM and a growth at 1 µM (SK-MEL-2) of 101%. For the same compound, the GI50 (OVCAR-5 [8]) was greater than 100 µM, the TGI (OVCAR-5 [8]) was greater than 100 µM and the CC50 (OVCAR-5 [8]; [16]) was greater than 100 µM. It also gave a growth at 0.1 µM (OVCAR-8 [9]) of 101%, a GI50 (BT-549) of 16.8 µM and a TGI (BT-549) of 92.3 µM. It also gave a CC50 (BT-549; [16]) greater than 100 µM, a growth at 1 µM (LOX IMVI) of 98% and a growth at 1 µM (OVCAR-5 [10]) of 93%. For the same compound, the GI50 (TK-10) was 4.09 µM, the TGI (TK-10) was 54.7 µM and the CC50 (TK-10; [16]) was greater than 100 µM. The growth at 1 µM (A549) was 88%, the growth at 0.1 µM (Malme-3M) was 88% and the growth at 1 µM (OVCAR-8 [11]) was 98%. The growth at 100 µM (NCI-H226 [12]) was 19%, the growth at 0.01 µM (NCI-H460) was 101% and the growth at 0.1 µM (OVCAR-3 [13]) was 100%. It also gave a GI50 (NCI-H23) of 21.7 µM, an LC50 (50% lethal concentration) (NCI-H23) greater than 100 µM and a TGI (NCI-H23) greater than 100 µM. It also gave a growth at 0.1 µM (RXF 393 [14]) of 94% and a growth at 0.1 µM (UO-31 [15]) of 83%.
